Source: PubChem BioAssay (Broad Institute)
In the library only some 3.6% were active in any assay of this set; here they are far more common.
Wnt act: activators of Wnt/beta-catenin signaling; AID 743398; activation, % at 9.35 µM; Wnt/beta-catenin reporter cell assay, activator, plate reader; hit rate 1.2% among 300,000; in the data active = activation above about 30%, passing the limit was not always enough; inconclusive = no clear call, values can overlap the other calls
MITF act: MITF TRPM1 promoter activation in melanoma cells; SK-MEL-5 TRPM1-promoter luciferase, 24 h; % of positive control, neutral wells = 0; activation, % at 12.5 µM; hit rate 0.75% among 300,000;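 active = mean activation of at least 80% with every replicate also reaching 80%; inconclusive = mean reaches 80% but some replicate falls short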
SR-BI DiI-HDL act: SR-BI HDL lipid transfer activation; CHO ldlA[mSR-BI] cells, DiI-HDL uptake fluorescence, 3 h; 100 = double the neutral-control signal; activation, % at 12.5 µM; hit rate 0.096% among 320,000;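 active = mean replicate activation of at least 60% and every replicate at or above 60%; inconclusive = mean or all-replicate condition met, but not both; inactive = mean below 60% and not all replicates reaching 60%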
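Test system: SR-BI-overexpressing, LDLR-lacking CHO cells; Also added: labelled HDL, 10 µg/mL; Measured by: bottom-read cell fluorescence after medium removal, ex 550/em 595 nm; Timing: 3 h uptake period with compound, 37 °C; Buffer or medium: F12, 0.5% BSA, 25 mM HEPES; Doses: single compound concentration, delivered by pin transfer.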
SR-BI DiI inh: blocks mouse SR-BI lipid uptake from DiI-HDL. hit rate 0.96% among 320,000. ldlA[mSR-BI] CHO cells, DiI-HDL uptake fluorescence, 3 h. Q61009. inhibition, % at 12.5 µM;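 active = mean replicate inhibition of at least 70% and a set share of replicates each scoring 70 or more; inconclusive = meets just one of the two criteria; inactive = fails both criteria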
Target sequence (Q61009 whole entry, looked up): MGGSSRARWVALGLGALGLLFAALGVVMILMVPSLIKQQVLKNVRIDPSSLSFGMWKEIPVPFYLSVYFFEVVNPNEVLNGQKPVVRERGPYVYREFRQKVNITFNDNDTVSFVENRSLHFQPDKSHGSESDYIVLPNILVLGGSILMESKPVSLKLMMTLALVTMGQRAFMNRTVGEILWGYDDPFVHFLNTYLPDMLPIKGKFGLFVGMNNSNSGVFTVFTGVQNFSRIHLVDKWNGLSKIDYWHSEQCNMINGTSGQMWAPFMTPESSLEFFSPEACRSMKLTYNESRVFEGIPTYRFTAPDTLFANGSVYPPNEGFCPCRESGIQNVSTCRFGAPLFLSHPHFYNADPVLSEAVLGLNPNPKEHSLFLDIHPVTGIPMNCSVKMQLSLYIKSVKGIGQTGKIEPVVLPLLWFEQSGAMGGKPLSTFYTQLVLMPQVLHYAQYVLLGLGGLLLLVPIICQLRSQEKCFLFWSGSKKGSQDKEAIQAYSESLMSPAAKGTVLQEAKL
HSF1 activator: increases HSF-1 driven luciferase reporter signal. NIH3T3-HGL HSF-1 luciferase reporter, MG132, 8 h; 100% = twice DMSO control signal. activation, % at 9 µM. hit rate 1.7% among 300,000. AID 504408;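 active = mean replicate activation of at least 50% with a set share of replicates each reaching 50%; inconclusive = only one of those two conditions met; inactive = mean below 50% and too few replicates reaching it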
Numbers stand for hits; - = inactive; ? = inconclusive; . = no result given.

SMILES	Wnt act	MITF act	SR-BI DiI-HDL act	SR-BI DiI inh	HSF1 activator
O=C(Nc1cccc(NC(=O)c2ccco2)c1)c1ccc([N+](=O)[O-])cc1	-	-	-	82	-
O=C(CC1C=Cc2ccccc2N1C(=O)c1ccccc1)c1ccccc1 (configuration not stated)	-	-	-	-	71
Cc1cccc2nc(-c3ccccc3)c(-c3ccc(CN4CCC5(CC4)CNc4ccccc45)cc3)nc12	-	.	.	.	.
CCOC(=O)c1ccc(N2Cc3ccccc3C2=NC(=O)c2cccc([N+](=O)[O-])c2)cc1	-	?	.	.	68
COc1cccc(C(=O)Nc2ccc(C3CC3(Cl)Cl)cc2)c1 (configuration not stated)	-	-	-	-	102.7
Nn1cnnc1N/N=C/c1ccc(F)cc1	-	-	-	-	55.1
CC[C@@]1(O)C(=O)OCc2c1cc1n(c2=O)Cc2cc3c(N)cccc3nc2-1	-	-	-	-	50.4
O=C(c1cccc(S(=O)(=O)N2CCCC2)c1)N1CCN(Cc2ccccc2)CC1	-	-	-	-	.
Nn1cnnc1N/N=C/c1ccc(Cl)c([N+](=O)[O-])c1	-	-	-	-	-
Nc1nnnn1CC(=O)N/N=C/c1ccccn1	-	.	-	-	98.2
CCOC(=O)CCN(C(=O)Nc1ccccc1)C1CCCCC1	-	-	-	-	.
Cc1ccc(C2=NS(=O)(=O)N(C)C(C(=O)NC3CCCCC3)=C2)cc1	-	.	-	-	-
O=c1[nH]c2ccccc2nc1Cc1ccccc1	-	-	-	-	-
COC(=O)c1cc2c(c3c4cc(F)ccc4n(S(=O)(=O)c4ccc(C)cc4)c13)C(=O)N(Cc1ccccc1)C2	-	.	.	.	.
O=C(Nc1ccc(F)cc1F)c1csc(-c2ccncc2)n1	-	-	-	-	-
COc1ccc(/C=N/N=C/c2ccc(OC)cc2)cc1	-	-	-	-	-
CCCCn1c(O)c(N=Nc2ccccn2)c2ccccc21	.	-	-	-	-
Cc1ccc(S(=O)(=O)N2CCN(C(=O)CSc3ccc(Cl)cc3)CC2)cc1	-	-	.	.	74.5
COc1ccccc1NC(=O)c1cnc(SCC(=O)NCC2CCCO2)n(C)c1=O (configuration not stated)	32	-	-	-	171
Oc1ccc(Cl)cc1/C=C/c1ccc2cccc(O)c2n1	-	-	-	74	58
CC(C)OCCCNC(=O)c1c(N)n(/N=C/c2ccccn2)c2nc3ccccc3nc12	.	.	83.7	-	-
Cc1c(C(=O)OCC(=O)NCC2CCCO2)cccc1[N+](=O)[O-] (configuration not stated)	36.9	-	-	-	-
C(=NN=Cc1c[nH]c2ccccc12)c1c[nH]c2ccccc12	46	.	.	.	.
CCOc1cc(/C=N/NC(=O)CN2CCCCC2)ccc1OCc1cccc(Cl)c1	-	-	-	-	-
O=C(C1CCN(c2ncnc3c2nc2n3CCCCC2)CC1)N1CCN(c2ccccc2F)CC1	-	-	-	-	-
SMILES	Wnt act	MITF act	SR-BI DiI-HDL act	SR-BI DiI inh	HSF1 activator
Clc1ccc(-c2noc(/C=C/c3ccccc3)n2)cc1	-	.	-	-	-
COc1ccc(-c2ccc3c(c2)C2CC3CCN2C(=O)OCc2ccccc2)cc1 (configuration not stated)	-	-	-	-	.
Cc1ccc(C)c(NC(=S)c2ccccn2)c1	36	-	-	-	-
Cc1ccc(/C=C/C(=O)c2ccccc2O)cc1	-	-	-	-	-
C#CCNC(=O)C[C@@H]1C[C@@]2(C(=O)OCC)CCCC=C2N(CCCCCCCC)C1=O	-	.	.	.	.
C[C@@H]1CN(c2ccc(N3CCN(C(=O)OC(C)(C)C)C[C@@H]3C)cc2C#N)C[C@H](C)O1	-	.	.	.	.
Clc1ccccc1Cn1nc(-c2ccccc2)nc1-c1ccccc1	-	-	-	-	-
CC(=O)c1cccc(NC(=O)c2cnn(-c3ccccc3)c2C)c1	-	?	-	-	-
S=C(NCCc1ccccc1)NN=C1CCCCCC1	-	-	-	-	67
O=c1nc(N/N=C/c2c[nH]c3ccccc23)cn[nH]1	41	-	.	.	-
CC(C)(C)c1cc(NC(=O)c2cccs2)no1	31	-	-	-	-
Cc1ccc(NC(=O)CCCNC(=O)c2ccc(Cl)cc2)nc1	-	-	-	-	-
Cc1ccc2c(c1)c1c(n2C)-c2[nH]ncc2CC1	41	.	-	-	-
C#CCN1CC(COc2ccccc2)OCCS1(=O)=O (configuration not stated)	-	.	.	.	.
CCc1ccc(Nc2ncc3c(n2)CC(C)CC3=O)cc1 (configuration not stated)	-	107	-	-	-
COc1cc2c(c(OC3OC(CO)C(O)C(O)C3O)c1)C(=O)CC(c1ccc(O)cc1)O2 (configuration not stated)	-	.	.	.	.
O=c1[nH]c(COc2ccccc2)nc2ccccc12	-	?	-	-	-
CCc1nc2ccc(C(=O)NCCc3ccco3)cc2nc1CC	.	87	-	-	-
O=C(Nc1nc2ccc(F)cc2s1)C1CCN(S(=O)(=O)c2cc([N+](=O)[O-])ccc2Cl)CC1	-	-	-	77	-
CC1(c2nnnn2C2CCCC2)CCC(=O)N1c1ccc2c(c1)OCCO2 (configuration not stated)	-	.	.	.	.
CCN(/C=N/c1sc2c(c1C#N)CCCCC2)CC	.	-	-	-	60
COc1ccc(NC(=O)C[C@H]2C(=O)N(CCc3ccccc3)C[C@@H]2Cc2ccccc2)cc1	-	.	.	.	.
O=C(Nc1ccccc1C(=O)N1CCCC1)c1ncoc1-c1cccc(Cl)c1	-	-	.	.	62
Cc1ccsc1/C=C/c1ccc2cccc(O)c2n1	.	.	-	-	71
CC(C)(C)NC(=O)C(c1cc2ccccc2o1)n1c(=O)c(-c2ccco2)nc2ccccc21 (configuration not stated)	-	.	.	.	.
SMILES	Wnt act	MITF act	SR-BI DiI-HDL act	SR-BI DiI inh	HSF1 activator
COc1ccc(-c2[nH]ncc2CN2CCN(C3CCCCC3)C(=O)C2)cc1F	-	-	-	-	56.3
O=C(NC(=S)N1CCN(C/C=C/c2ccccc2)CC1)c1ccc(Cl)nc1	-	.	-	-	69
COc1cccc(/C=N/NC(=O)c2cc3c(OC)cccc3[nH]2)c1O	-	-	-	103	-
Cc1cc(C)c(NC(=S)NC(=O)c2ccccc2)cc1C	33.9	.	.	.	.
CC(C)Oc1ccc(F)cc1-c1cc(C(=O)NCc2ccc(F)cc2)[nH]n1	-	.	.	.	.
Cc1cc(C(=O)NCCC2=CCCCC2)c(C)o1	-	-	-	-	60
